Data taken from ChEMBL document CHEMBL1140069, “In vitro antifungal activity of polyfunctionalized 2-(hetero)arylquinolines prepared through imino Diels-Alder reactions” (2008).
Values after ≈ are worked out from the molar mass of the structure shown.

Assays:
Type in all cases: functional
Aspergillus flavus = assay: Antifungal activity against Aspergillus flavus ATCC 9170 after 48 hrs by broth microdilution technique; conditions: ATCC 9170, 48 h
In short: (§1)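 CLSI broth microdilution: M-27 A2 for yeasts and M-38 A for filamentous fungi. Medium is RPMI-1640 buffered to pH 7.0 with MOPS. Compound is diluted twofold from 250 to 0.98, final DMSO ≤2%. Inoculum is 1–5 × 10³ CFU/mL. Plates are incubated at 35 °C in a moist, dark chamber and read visually at 48 h. MIC100 is the lowest concentration giving total growth inhibition versus drug-free control.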

Aspergillus niger = assay: Antifungal activity against Aspergillus niger ATCC 9029 after 48 hrs by broth microdilution technique; conditions: ATCC 9029, 48 h; in short: as §1
Nannizzia gypsea = assay: Antifungal activity against Microsporum gypseum C115 after 48 hrs by broth microdilution technique; in short: as §1
Candida albicans [1] = assay: Antimicrobial activity against Candida albicans ATCC 10231 at 100 ug/ml after 24 hrs; conditions: ATCC 10231, 24 h
In short: (§2)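 Growth-inhibition microplate test. Strains are grown on Sabouraud-chloramphenicol agar for 48 h at 30 °C, and inoculum is added to RPMI-1640 containing compound at a final 100–6.25, with DMSO ≤2%. Each strain has a growth control (same DMSO, no compound) and a sterility control.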

Candida albicans [2] = assay: Antimicrobial activity against Candida albicans ATCC 10231 at 12.5 ug/ml after 24 hrs; conditions: ATCC 10231, 24 h; in short: as §2
Candida albicans [3] = assay: Antimicrobial activity against Candida albicans ATCC 10231 at 6.25 ug/ml after 24 hrs; conditions: ATCC 10231, 24 h; in short: as §2
Cryptococcus neoformans [4] = assay: Antimicrobial activity against Cryptococcus neoformans IM 972724 isolate at 6.25 ug/ml after 48 hrs
In short: (§3)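 Clinical Cryptococcus isolates kept on Sabouraud-dextrose agar slopes; inoculum 1–5 × 10³ CFU/mL. Quinoline DMSO stocks were diluted in RPMI-1640 to final 100–6.25 µg/mL, with DMSO ≤2%. An equal volume of inoculum was added (200 µL per well). Run in triplicate.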

Cryptococcus neoformans [5] = assay: Antimicrobial activity against Cryptococcus neoformans ATCC 32264 at 50 ug/ml after 48 hrs; conditions: ATCC 32264, 48 h
In short: (§4)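 Percent growth inhibition in 96-well microplates. Compound stocks in DMSO (≤2%) were diluted in RPMI-1640 to final 100–6.25 µg/mL, and 100 µL inoculum was added (final 200 µL). Controls were a growth well (inoculum with matching DMSO, no compound) and a sterility well (no inoculum). Inhibition was calculated against growth and sterility wells.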

Cryptococcus neoformans [6] = assay: Antimicrobial activity against Cryptococcus neoformans IM 972724 isolate at 50 ug/ml after 48 hrs; in short: as §3
Cryptococcus neoformans [7] = assay: Antimicrobial activity against Cryptococcus neoformans IM 042074 isolate at 100 ug/ml after 48 hrs; in short: as §4
Cryptococcus neoformans [8] = assay: Antimicrobial activity against Cryptococcus neoformans IM 042074 isolate at 50 ug/ml after 48 hrs; in short: as §4
Cryptococcus neoformans [9] = assay: Antimicrobial activity against Cryptococcus neoformans IM 042074 isolate at 12.5 ug/ml after 48 hrs; in short: as §4
Cryptococcus neoformans [10] = assay: Antimicrobial activity against Cryptococcus neoformans IM 042074 isolate at 6.25 ug/ml after 48 hrs; in short: as §4
Cryptococcus neoformans [11] = assay: Antimicrobial activity against Cryptococcus neoformans IM 983036 isolate at 25 ug/ml after 48 hrs; in short: as §3
Cryptococcus neoformans [12] = assay: Antimicrobial activity against Cryptococcus neoformans IM 983036 isolate at 12.5 ug/ml after 48 hrs; in short: as §3
Cryptococcus neoformans [13] = assay: Antimicrobial activity against Cryptococcus neoformans IM 983036 isolate at 6.25 ug/ml after 48 hrs; in short: as §3
Cryptococcus neoformans [14] = assay: Antimicrobial activity against Cryptococcus neoformans IM 00319 isolate at 100 ug/ml after 48 hrs; in short: as §4
Cryptococcus neoformans [15] = assay: Antimicrobial activity against Cryptococcus neoformans IM 00319 isolate at 50 ug/ml after 48 hrs; in short: as §4
Cryptococcus neoformans [16] = assay: Antimicrobial activity against Cryptococcus neoformans IM 00319 isolate at 25 ug/ml after 48 hrs; in short: as §4
Cryptococcus neoformans [17] = assay: Antimicrobial activity against Cryptococcus neoformans IM 972751 isolate at 100 ug/ml after 48 hrs; in short: as §3
Cryptococcus neoformans [18] = assay: Antimicrobial activity against Cryptococcus neoformans IM 972751 isolate at 25 ug/ml after 48 hrs; in short: as §3
Cryptococcus neoformans [19] = assay: Antimicrobial activity against Cryptococcus neoformans IM 972751 isolate at 6.25 ug/ml after 48 hrs; in short: as §3
Cryptococcus neoformans [20] = assay: Antimicrobial activity against Cryptococcus neoformans IM 031631 isolate at 50 ug/ml after 48 hrs; in short: as §4
Cryptococcus neoformans [21] = assay: Antimicrobial activity against Cryptococcus neoformans IM 031631 isolate at 25 ug/ml after 48 hrs; in short: as §4
Cryptococcus neoformans [22] = assay: Antimicrobial activity against Cryptococcus neoformans IM 031631 isolate at 6.25 ug/ml after 48 hrs; in short: as §4
Cryptococcus neoformans [23] = assay: Antimicrobial activity against Cryptococcus neoformans IM 031706 isolate at 100 ug/ml after 48 hrs; in short: as §4
Cryptococcus neoformans [24] = assay: Antimicrobial activity against Cryptococcus neoformans IM 031706 isolate at 25 ug/ml after 48 hrs; in short: as §4
Cryptococcus neoformans [25] = assay: Antimicrobial activity against Cryptococcus neoformans IM 031706 isolate at 12.5 ug/ml after 48 hrs; in short: as §4
Cryptococcus neoformans [26] = assay: Antimicrobial activity against Cryptococcus neoformans IM 961951 isolate at 100 ug/ml after 48 hrs; in short: as §4
Cryptococcus neoformans [27] = assay: Antimicrobial activity against Cryptococcus neoformans IM 961951 isolate at 50 ug/ml after 48 hrs; in short: as §3
Cryptococcus neoformans [28] = assay: Antimicrobial activity against Cryptococcus neoformans IM 961951 isolate at 25 ug/ml after 48 hrs; in short: as §3
Cryptococcus neoformans [29] = assay: Antimicrobial activity against Cryptococcus neoformans IM 961951 isolate at 12.5 ug/ml after 48 hrs; in short: as §4
Cryptococcus neoformans [30] = assay: Antimicrobial activity against Cryptococcus neoformans IM 961951 isolate at 6.25 ug/ml after 48 hrs; in short: as §3
Cryptococcus neoformans [31] = assay: Antimicrobial activity against Cryptococcus neoformans IM 052470 isolate at 100 ug/ml after 48 hrs; in short: as §4
Cryptococcus neoformans [32] = assay: Antimicrobial activity against Cryptococcus neoformans IM 052470 isolate at 25 ug/ml after 48 hrs; in short: as §4
Cryptococcus neoformans [33] = assay: Antimicrobial activity against Cryptococcus neoformans ATCC 32264 at 12.5 ug/ml after 48 hrs; conditions: ATCC 32264, 48 h; in short: as §4
Cryptococcus neoformans [34] = assay: Antimicrobial activity against Cryptococcus neoformans IM 983040 isolate at 50 ug/ml after 48 hrs; in short: as §3
Cryptococcus neoformans [35] = assay: Antimicrobial activity against Cryptococcus neoformans IM 983040 isolate at 25 ug/ml after 48 hrs; in short: as §3
Cryptococcus neoformans [36] = assay: Antimicrobial activity against Cryptococcus neoformans IM 983040 isolate at 6.25 ug/ml after 48 hrs; in short: as §3
Cryptococcus neoformans [37] = assay: Antimicrobial activity against Cryptococcus neoformans IM 972724 isolate at 100 ug/ml after 48 hrs; in short: as §3
Cryptococcus neoformans [38] = assay: Antimicrobial activity against Cryptococcus neoformans IM 052470 isolate at 6.25 ug/ml after 48 hrs; in short: as §4
Candida albicans [39] = assay: Antifungal activity against Candida albicans ATCC 10231 after 48 hrs by broth microdilution technique; conditions: ATCC 10231, 48 h; in short: as §1
Cryptococcus neoformans [40] = assay: Antifungal activity against Cryptococcus neoformans ATCC 32264 after 48 hrs by broth microdilution technique; conditions: ATCC 32264, 48 h; in short: as §1

Cc1cc(-c2ccncc2)nc2ccccc12 gave an MIC (Aspergillus flavus) of 100 µg/mL (≈ 454 µM), an MIC (Aspergillus niger) of 200 µg/mL (≈ 908 µM) and an MIC (Nannizzia gypsea) of 25 µg/mL (≈ 113 µM). The inhibition at 100 µg/mL (Candida albicans [1]) was 100%, the inhibition at 12.5 µg/mL (Candida albicans [2]) was 41% and the inhibition at 6.25 µg/mL (Candida albicans [3]) was 19%. The inhibition at 6.25 µg/mL (Cryptococcus neoformans [4]) was 0%, the inhibition at 50 µg/mL (Cryptococcus neoformans [5]) was 100% and the inhibition at 50 µg/mL (Cryptococcus neoformans [6]) was 23%. For the same molecule, the inhibition at 100 µg/mL (Cryptococcus neoformans [7]) was 92%, the inhibition at 50 µg/mL (Cryptococcus neoformans [8]) was 87% and the inhibition at 12.5 µg/mL (Cryptococcus neoformans [9]) was 76%. For the same molecule, the inhibition at 6.25 µg/mL (Cryptococcus neoformans [10]) was 68%, the inhibition at 25 µg/mL (Cryptococcus neoformans [11]) was 45% and the inhibition at 12.5 µg/mL (Cryptococcus neoformans [12]) was 20%. For the same molecule, the inhibition at 6.25 µg/mL (Cryptococcus neoformans [13]) was 0%, the inhibition at 100 µg/mL (Cryptococcus neoformans [14]) was 92% and the inhibition at 50 µg/mL (Cryptococcus neoformans [15]) was 80%. The inhibition at 25 µg/mL (Cryptococcus neoformans [16]) was 52%, the inhibition at 100 µg/mL (Cryptococcus neoformans [17]) was 98% and the inhibition at 25 µg/mL (Cryptococcus neoformans [18]) was 9%. The inhibition at 6.25 µg/mL (Cryptococcus neoformans [19]) was 0%, the inhibition at 50 µg/mL (Cryptococcus neoformans [20]) was 75% and the inhibition at 25 µg/mL (Cryptococcus neoformans [21]) was 57%. It also gave an inhibition at 6.25 µg/mL (Cryptococcus neoformans [22]) of 12%, an inhibition at 100 µg/mL (Cryptococcus neoformans [23]) of 100% and an inhibition at 25 µg/mL (Cryptococcus neoformans [24]) of 57%. For the same molecule, the inhibition at 12.5 µg/mL (Cryptococcus neoformans [25]) was 41%, the inhibition at 100 µg/mL (Cryptococcus neoformans [26]) was 97% and the inhibition at 50 µg/mL (Cryptococcus neoformans [27]) was 89%. It also gave an inhibition at 25 µg/mL (Cryptococcus neoformans [28]) of 78%, an inhibition at 12.5 µg/mL (Cryptococcus neoformans [29]) of 34% and an inhibition at 6.25 µg/mL (Cryptococcus neoformans [30]) of 4%. It also gave an inhibition at 100 µg/mL (Cryptococcus neoformans [31]) of 99%, an inhibition at 25 µg/mL (Cryptococcus neoformans [32]) of 53% and an inhibition at 12.5 µg/mL (Cryptococcus neoformans [33]) of 90.5%. It also gave an inhibition at 50 µg/mL (Cryptococcus neoformans [34]) of 34%, an inhibition at 25 µg/mL (Cryptococcus neoformans [35]) of 12% and an inhibition at 6.25 µg/mL (Cryptococcus neoformans [36]) of 0%. It also gave an inhibition at 100 µg/mL (Cryptococcus neoformans [37]) of 74%, an inhibition at 6.25 µg/mL (Cryptococcus neoformans [38]) of 0% and an MIC (Candida albicans [39]) of 100 µg/mL (≈ 454 µM). The MIC (Cryptococcus neoformans [40]) was 25 µg/mL (≈ 113 µM).
